Results from different studies.
Protocols differ between the studies behind these lines.
Observed: metabolic stability
Medium: liver microsomes

| SMILES | system | setting | microsomal CLint [µL/min/mg] |
| --- | --- | --- | --- |
| CCOc1ccc2ccc(=O)oc2c1 | mouse | 1 µM, pH 7.4 | 522 |
| c1ccc(C2CCN(c3nc(-c4cnn5cccnc45)nc4ccccc34)C2)nc1 (stereo not shown) | mouse |  | 153 |
| O=C(Nc1ccnc(C(F)(F)F)c1)Nc1cccc2c1OC(F)(F)O2 | mouse |  | 92 |
| O=C(C1CCCCC1)N1CC(=O)N2CCc3ccccc3[C@@H]2C1 | mouse | 0.1 µM, pH 7.4 | > 1000 |
| CCC(F)(F)c1nc2nc(C)cc(Nc3ccc(C(F)(F)F)cc3)n2n1 | mouse | 1 µM, pH 7.4 | < 10 |
| CC1=C(C(N)=O)C(=O)/C(=C\c2cc(C)n(-c3ccccc3C(F)(F)F)c2C)N1 | mouse | 1 µM | 93 |
| c1ccc(CCNc2nc(-c3ccccn3)nc3ccccc23)nc1 | mouse |  | 336 |
| CCOC(=O)c1c(-c2cccc(Cl)c2)[nH]c2cc(OC)ccc2c1=O | female CD-1 mouse | 19.8 µM, pH 7.4 | > 15 |
| Oc1ccc(-c2nc(N3CCC(c4ccccn4)C3)c3ccccc3n2)cc1 (stereo not shown) | mouse |  | 388 |
| CCC(F)(F)c1nc2nc(C)cc(Nc3ccc(S(F)(F)(F)(F)F)cc3)n2n1 | mouse | 1 µM, pH 7.4 | < 10 |
| c1ccc(-c2nc(NCc3cccnc3)c3ccccc3n2)nc1 | mouse |  | 64 |
| CCOC(=O)c1c(-c2cccc(Br)c2)[nH]c2cc(OC)c(F)cc2c1=O | female CD-1 mouse | 19.8 µM, pH 7.4 | < 4 |
| CCOC(=O)C1=C(C)N/C(=C/c2cc(CC)n(-c3ccccc3C(F)(F)F)c2CC)C1=O | mouse | 1 µM | 143 |
| CCOC(=O)c1c(-c2cccc(Oc3ccccc3)c2)[nH]c2cc(OC)ccc2c1=O | female CD-1 mouse | 19.8 µM, pH 7.4 | > 15 |
| c1ccc(CN2CCN(c3nc(-c4ccccn4)nc4ccccc34)CC2)cc1 | mouse |  | 393 |
| CCCOc1cccc(-c2[nH]c3cc(OC)ccc3c(=O)c2C(=O)OCC)c1 | female CD-1 mouse | 19.8 µM, pH 7.4 | > 15 |
| Cc1cc(Nc2ccc(C(F)(F)F)cc2)n2nc(C(C)(F)F)nc2n1 | mouse | 1 µM, pH 7.4 | < 10 |
| COc1ccc(Nc2nc(-c3ccccn3)nc3ccccc23)cc1 | mouse |  | 158 |
| Cc1cc(Nc2ccc(C(F)(F)F)cc2)c2ccccc2n1 | mouse |  | 98 |
